Test results published in ChEMBL document CHEMBL3526002, “Tissue distribution and identification of radioactivity components at elimination phase after oral administration of [¹⁴C]CS-1036, an α-amylase inhibitor, to rats” (Drug Metab Dispos, 2013).

Experiments:
Conditions in all cases: in vivo
[1] = test system: Harderian gland; assay: Drug uptake in albino F344/DuCrlCrlj rat harderian gland assessed as ng equivalent of CS-1036 at 5 mg/kg, po after 72 hrs by liquid scintillation counting; assay type: ADME, organism-based; design: dose 5 mg/kg, dosed compound name [14C]CS-1036, route oral
[2] = test system: Plasma; assay: Drug uptake in albino F344/DuCrlCrlj rat plasma at 5 mg/kg, po after 4 hrs by liquid scintillation counting; assay type: ADME, organism-based; design: dose 5 mg/kg, dosed compound name [14C]CS-1036, route oral
[3] = test system: Large intestine; assay: Drug uptake in albino F344/DuCrlCrlj rat large intestine assessed as ng equivalent of CS-1036 at 5 mg/kg, po after 336 hrs by liquid scintillation counting; assay type: ADME, organism-based; design: dose 5 mg/kg, dosed compound name [14C]CS-1036, route oral
[4] = test system: Kidney; assay: Drug uptake in albino F344/DuCrlCrlj rat kidney at 5 mg/kg, po after 336 hrs by liquid scintillation counting; assay type: ADME, organism-based; design: dose 5 mg/kg, dosed compound name [14C]CS-1036, route oral
[5] = Drug uptake in albino F344/DuCrlCrlj rat eyeball assessed as ng equivalent of CS-1036 at 5 mg/kg, po after 168 hrs by liquid scintillation counting; assay type: ADME, organism-based; design: dose 5 mg/kg, dosed compound name [14C]CS-1036, route oral
[6] = test system: Heart; assay: Drug uptake in albino F344/DuCrlCrlj rat heart at 5 mg/kg, po after 1 hr by liquid scintillation counting; assay type: ADME, organism-based; design: dose 5 mg/kg, dosed compound name [14C]CS-1036, route oral
[7] = test system: Kidney; assay: Drug uptake in albino F344/DuCrlCrlj rat kidney at 5 mg/kg, po after 24 hrs by liquid scintillation counting; assay type: ADME, organism-based; design: dose 5 mg/kg, dosed compound name [14C]CS-1036, route oral
[8] = test system: Harderian gland; assay: Drug uptake in albino F344/DuCrlCrlj rat harderian gland at 5 mg/kg, po after 1 hr by liquid scintillation counting; assay type: ADME, organism-based; design: dose 5 mg/kg, dosed compound name [14C]CS-1036, route oral
[9] = Drug uptake in albino F344/DuCrlCrlj rat bone marrow at 5 mg/kg, po after 24 hrs by liquid scintillation counting; assay type: ADME, organism-based; design: dose 5 mg/kg, dosed compound name [14C]CS-1036, route oral
[10] = test system: Thymus; assay: Drug uptake in albino F344/DuCrlCrlj rat thymus at 5 mg/kg, po after 336 hrs by liquid scintillation counting; assay type: ADME, organism-based; design: dose 5 mg/kg, dosed compound name [14C]CS-1036, route oral
[11] = Drug uptake in albino F344/DuCrlCrlj rat epididymis assessed as ng equivalent of CS-1036 at 5 mg/kg, po after 1 hr by liquid scintillation counting; assay type: ADME, organism-based; design: dose 5 mg/kg, dosed compound name [14C]CS-1036, route oral
[12] = test system: Pancreas; assay: Drug uptake in albino F344/DuCrlCrlj rat pancreas at 5 mg/kg, po after 1 hr by liquid scintillation counting; assay type: ADME, organism-based; design: dose 5 mg/kg, dosed compound name [14C]CS-1036, route oral
[13] = test system: Plasma; assay: Drug metabolism in albino F344/DuCrlCrlj rat plasma assessed as (2R,3R,4R)-2-(hydroxymethyl)pyrrolidine-3,4-diol formation at 10 mg/kg, po after 8 to 72 hrs by liquid scintillation counting; assay type: ADME, organism-based; design: dose 10 mg/kg, dosed compound name [14C]CS-1036, route oral
[14] = test system: Stomach; assay: Drug uptake in albino F344/DuCrlCrlj rat stomach assessed as ng equivalent of CS-1036 at 5 mg/kg, po after 336 hrs by liquid scintillation counting; assay type: ADME, organism-based; design: dose 5 mg/kg, dosed compound name [14C]CS-1036, route oral
[15] = test system: Thymus; assay: Drug uptake in albino F344/DuCrlCrlj rat thymus at 5 mg/kg, po after 72 hrs by liquid scintillation counting; assay type: ADME, organism-based; design: dose 5 mg/kg, dosed compound name [14C]CS-1036, route oral
[16] = test system: Plasma; assay: Drug uptake in albino F344/DuCrlCrlj rat plasma at 5 mg/kg, po after 1 hr by liquid scintillation counting; assay type: ADME, organism-based; design: dose 5 mg/kg, dosed compound name [14C]CS-1036, route oral
[17] = test system: Thymus; assay: Drug uptake in albino F344/DuCrlCrlj rat thymus assessed as ng equivalent of CS-1036 at 5 mg/kg, po after 4 hrs by liquid scintillation counting; assay type: ADME, organism-based; design: dose 5 mg/kg, dosed compound name [14C]CS-1036, route oral
[18] = test system: Blood; assay: Drug uptake in albino F344/DuCrlCrlj rat blood at 5 mg/kg, po after 72 hrs by liquid scintillation counting; assay type: ADME, organism-based; design: dose 5 mg/kg, dosed compound name [14C]CS-1036, route oral
Method in brief: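 Male rats (159–167 g; n = 3) received a single oral dose of [14C]CS-1036 at 5 mg/kg. Blood was drawn from the abdominal aorta at 1, 4, 8, 24, 72, 168 and 336 h. Radioactivity was counted by LSC with external-standard efficiency correction. Results are expressed as ng equivalent/ml from the specific activity and sample volume; mean + S.D.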

[19] = test system: Cerebellum; assay: Drug uptake in albino F344/DuCrlCrlj rat cerebellum at 5 mg/kg, po after 4 hrs by liquid scintillation counting; assay type: ADME, organism-based; design: dose 5 mg/kg, dosed compound name [14C]CS-1036, route oral
[20] = test system: Stomach; assay: Drug uptake in albino F344/DuCrlCrlj rat stomach at 5 mg/kg, po after 72 hrs by liquid scintillation counting; assay type: ADME, organism-based; design: dose 5 mg/kg, dosed compound name [14C]CS-1036, route oral
[21] = test system: Large intestine; assay: Drug uptake in albino F344/DuCrlCrlj rat large intestine at 5 mg/kg, po after 8 hrs by liquid scintillation counting; assay type: ADME, organism-based; design: dose 5 mg/kg, dosed compound name [14C]CS-1036, route oral
[22] = test system: Aorta; assay: Drug uptake in albino F344/DuCrlCrlj rat aorta assessed as ng equivalent of CS-1036 at 5 mg/kg, po after 168 hrs by liquid scintillation counting; assay type: ADME, organism-based; design: dose 5 mg/kg, dosed compound name [14C]CS-1036, route oral
[23] = test system: Large intestine; assay: Drug uptake in albino F344/DuCrlCrlj rat large intestine assessed as ng equivalent of CS-1036 at 5 mg/kg, po after 168 hrs by liquid scintillation counting; assay type: ADME, organism-based; design: dose 5 mg/kg, dosed compound name [14C]CS-1036, route oral
[24] = test system: Zone of skin; assay: Drug uptake in albino F344/DuCrlCrlj rat skin at 5 mg/kg, po after 8 hrs by liquid scintillation counting; assay type: ADME, organism-based; design: dose 5 mg/kg, dosed compound name [14C]CS-1036, route oral
[25] = Drug uptake in albino F344/DuCrlCrlj rat fat at 5 mg/kg, po after 168 hrs by liquid scintillation counting; assay type: ADME, organism-based, Adipose tissue; design: dose 5 mg/kg, dosed compound name [14C]CS-1036, route oral
Method in brief: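 Male F344/DuCrlCrlj rats (bought at 7 weeks, acclimatized 5–6 days; 159–167 g; n = 3 per time point) received a single oral dose of [14C]CS-1036 at 5 mg/kg. White adipose tissue was collected after abdominal aortic bleeding at 1, 4, 8, 24, 72, 168 or 336 h. Samples were counted by LSC with external-standard efficiency correction. Results were converted to ng equivalents per g from specific activity and sample weight.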

[26] = test system: Thymus; assay: Drug uptake in albino F344/DuCrlCrlj rat thymus assessed as ng equivalent of CS-1036 at 5 mg/kg, po after 72 hrs by liquid scintillation counting; assay type: ADME, organism-based; design: dose 5 mg/kg, dosed compound name [14C]CS-1036, route oral
[27] = test system: Cerebellum; assay: Drug uptake in albino F344/DuCrlCrlj rat cerebellum at 5 mg/kg, po after 336 hrs by liquid scintillation counting; assay type: ADME, organism-based; design: dose 5 mg/kg, dosed compound name [14C]CS-1036, route oral
[28] = Drug uptake in albino F344/DuCrlCrlj rat mandibular gland at 5 mg/kg, po after 336 hrs by liquid scintillation counting; assay type: ADME, organism-based; design: dose 5 mg/kg, dosed compound name [14C]CS-1036, route oral
[29] = test system: Stomach; assay: Drug uptake in albino F344/DuCrlCrlj rat stomach at 5 mg/kg, po after 8 hrs by liquid scintillation counting; assay type: ADME, organism-based; design: dose 5 mg/kg, dosed compound name [14C]CS-1036, route oral
[30] = test system: Large intestine; assay: Drug uptake in albino F344/DuCrlCrlj rat large intestine assessed as ng equivalent of CS-1036 at 5 mg/kg, po after 24 hrs by liquid scintillation counting; assay type: ADME, organism-based; design: dose 5 mg/kg, dosed compound name [14C]CS-1036, route oral
[31] = test system: Cerebellum; assay: Drug uptake in albino F344/DuCrlCrlj rat cerebellum assessed as ng equivalent of CS-1036 at 5 mg/kg, po after 336 hrs by liquid scintillation counting; assay type: ADME, organism-based; design: dose 5 mg/kg, dosed compound name [14C]CS-1036, route oral
[32] = test system: Spleen; assay: Drug uptake in albino F344/DuCrlCrlj rat spleen at 5 mg/kg, po after 168 hrs by liquid scintillation counting; assay type: ADME, organism-based; design: dose 5 mg/kg, dosed compound name [14C]CS-1036, route oral
[33] = test system: Aorta; assay: Drug uptake in albino F344/DuCrlCrlj rat aorta assessed as ng equivalent of CS-1036 at 5 mg/kg, po after 1 hr by liquid scintillation counting; assay type: ADME, organism-based; design: dose 5 mg/kg, dosed compound name [14C]CS-1036, route oral
[34] = Drug uptake in albino F344/DuCrlCrlj rat bone marrow assessed as ng equivalent of CS-1036 at 5 mg/kg, po after 24 hrs by liquid scintillation counting; assay type: ADME, organism-based; design: dose 5 mg/kg, dosed compound name [14C]CS-1036, route oral
[35] = test system: Spleen; assay: Drug uptake in albino F344/DuCrlCrlj rat spleen at 5 mg/kg, po after 4 hrs by liquid scintillation counting; assay type: ADME, organism-based; design: dose 5 mg/kg, dosed compound name [14C]CS-1036, route oral
[36] = test system: Small intestine; assay: Drug uptake in albino F344/DuCrlCrlj rat small intestine at 5 mg/kg, po after 8 hrs by liquid scintillation counting; assay type: ADME, organism-based; design: dose 5 mg/kg, dosed compound name [14C]CS-1036, route oral

With `C[C@H]1O[C@@H](O[C@H]2[C@H](O)[C@@H](O)[C@@H](O[14C@H]3[14C@H](O)[14CH2]N[14C@@H]3[14CH2]O)O[C@@H]2CO)[C@H](O)[C@@H](O)[C@@H]1O` as the compound, how does the Radiolabel recovery [1] read?
Its Radiolabel recovery is 67 ngequiv/g.

What about the Radiolabel recovery [2] of the same compound?
Its Radiolabel recovery is 60.1 ngequiv/ml.

What about the Radiolabel recovery [3] of the same compound?
The Radiolabel recovery was 6.02 ngequiv/g.

And the Radiolabel recovery [4]?
The Radiolabel recovery was 12 ngequiv/g.

And the Radiolabel recovery [5]?
Its Radiolabel recovery is 2.3 ngequiv/g.

And the Radiolabel recovery [6]?
The Radiolabel recovery was 27.9 ngequiv/g.

And the Radiolabel recovery [7]?
Its Radiolabel recovery is 137 ngequiv/g.

What about the Radiolabel recovery [8] of the same compound?
The Radiolabel recovery was 30.2 ngequiv/g.

And the Radiolabel recovery [9]?
Its Radiolabel recovery is 116 ngequiv/g.

What about the Radiolabel recovery [10] of the same compound?
Its Radiolabel recovery is 5.1 ngequiv/g.

And the Radiolabel recovery [11]?
The Radiolabel recovery was 2.8 ngequiv/g.

What about the Radiolabel recovery [12] of the same compound?
The Radiolabel recovery was 102 ngequiv/g.

And the Drug metabolism [13]?
Its Drug metabolism is “metabolite_detected”.

What about the Radiolabel recovery [14] of the same compound?
Its Radiolabel recovery is 5.1 ngequiv/g.

What about the Radiolabel recovery [15] of the same compound?
The Radiolabel recovery was 48.3 ngequiv/g.

What about the Radiolabel recovery [16] of the same compound?
Its Radiolabel recovery is 90.6 ngequiv/ml.

And the Radiolabel recovery [17]?
The Radiolabel recovery was 2.8 ngequiv/g.

And the Radiolabel recovery [18]?
The Radiolabel recovery was 16.1 ngequiv/ml.

And the Radiolabel recovery [19]?
The Radiolabel recovery was 11.2 ngequiv/g.

And the Radiolabel recovery [20]?
Its Radiolabel recovery is 49 ngequiv/g.

What about the Radiolabel recovery [21] of the same compound?
The Radiolabel recovery was 7770 ngequiv/g.

What about the Radiolabel recovery [22] of the same compound?
Its Radiolabel recovery is 6.8 ngequiv/g.

And the Radiolabel recovery [23]?
The Radiolabel recovery was 19 ngequiv/g.

What about the Radiolabel recovery [24] of the same compound?
Its Radiolabel recovery is 60.3 ngequiv/g.

And the Radiolabel recovery [25]?
Its Radiolabel recovery is 130 ngequiv/g.

And the Radiolabel recovery [26]?
The Radiolabel recovery was 6.6 ngequiv/g.

And the Radiolabel recovery [27]?
The Radiolabel recovery was 5.41 ngequiv/g.

And the Radiolabel recovery [28]?
Its Radiolabel recovery is 8.58 ngequiv/g.

What about the Radiolabel recovery [29] of the same compound?
The Radiolabel recovery was 135 ngequiv/g.

And the Radiolabel recovery [30]?
The Radiolabel recovery was 138 ngequiv/g.

And the Radiolabel recovery [31]?
The Radiolabel recovery was 3.05 ngequiv/g.

And the Radiolabel recovery [32]?
The Radiolabel recovery was 18.3 ngequiv/g.

What about the Radiolabel recovery [33] of the same compound?
Its Radiolabel recovery is 15.9 ngequiv/g.

And the Radiolabel recovery [34]?
The Radiolabel recovery was 19 ngequiv/g.

And the Radiolabel recovery [35]?
The Radiolabel recovery was 35.1 ngequiv/g.

And the Radiolabel recovery [36]?
Its Radiolabel recovery is 121 ngequiv/g.
